Source: ChEMBL document CHEMBL1153351, “7-Sulfonamido-3-benzazepines as potent and selective 5-HT2C receptor agonists: hit-to-lead optimization” (Bioorg Med Chem Lett, 2009)

Experiments:
[1] = Apparent permeability from basolateral to apical side of MDCK cells expressing mdr1; type: ADME, cell-based, Canis lupus familiaris; details: dog
In short: (§1)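 Transit across MDCK-mdr1 monolayers, measured in both apical-to-basolateral and basolateral-to-apical directions. Reported as Papp (10^-6 cm/s), used to judge membrane permeability and P-gp efflux.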

Liver microsomes = experiment: Metabolic stability in human liver microsomes assessed as intrinsic clearance; type: ADME, Microsome
In short: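 High-throughput incubation with human liver microsomes. Metabolic stability expressed as intrinsic clearance (μL/min/mg).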

[2] = target: T1, 5-hydroxytryptamine receptor 2C (Homo sapiens) (UniProt P28335); experiment: Agonist activity at human recombinant 5HT2C receptor expressed in CHOK1 cells assessed as calcium mobilization by FLIPR assay relative to serotonin; type: functional, cell-based; details: CHO-K1
T1 sequence (whole entry): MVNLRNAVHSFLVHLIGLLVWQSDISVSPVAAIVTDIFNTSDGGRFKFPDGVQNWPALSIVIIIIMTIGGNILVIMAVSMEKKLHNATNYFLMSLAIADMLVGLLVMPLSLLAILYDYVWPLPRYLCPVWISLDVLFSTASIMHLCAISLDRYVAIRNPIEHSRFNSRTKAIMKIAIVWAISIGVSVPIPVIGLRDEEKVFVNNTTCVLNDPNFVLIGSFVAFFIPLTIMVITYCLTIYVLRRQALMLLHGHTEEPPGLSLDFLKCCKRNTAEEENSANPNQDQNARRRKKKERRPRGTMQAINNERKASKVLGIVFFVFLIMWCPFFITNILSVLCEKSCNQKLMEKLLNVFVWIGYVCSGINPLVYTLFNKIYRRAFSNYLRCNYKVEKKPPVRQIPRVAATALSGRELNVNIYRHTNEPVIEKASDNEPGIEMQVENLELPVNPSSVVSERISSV
In short: (§2)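 Human 5-HT2C receptor expressed recombinantly in CHO-K1 cells. Agonist response was read as a fluorescence-based calcium mobilization signal on FLIPR, giving EC50 and Emax. Values are geometric means of 2–4 experiments.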

[3] = Apparent permeability from apical to basolateral side of MDCK cells expressing mdr1; type: ADME, cell-based, Canis lupus familiaris; details: dog; in short: as §1
[4] = target: T2, 5-hydroxytryptamine receptor 2B (Homo sapiens, UniProt P41595); experiment: Agonist activity at human recombinant 5HT2B receptor by cell-based system; type: functional
In short: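 Agonist activity read in a recombinant cell-based system expressing the human 5-HT2B receptor, giving EC50 and Emax. Values are geometric means of 2–4 experiments.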

[5] = target: T3, 5-hydroxytryptamine receptor 2C (Homo sapiens, UniProt P28335); experiment: Agonist activity at human recombinant 5HT2C receptor expressed in CHOK1 cells assessed as calcium mobilization by FLIPR assay; type: functional, cell-based, CHO-K1; in short: as §2
T3 sequence (P28335 whole entry): T1 sequence (whole entry)

[6] = target: T1, 5-hydroxytryptamine receptor 2C (Homo sapiens); experiment: Agonist activity at human recombinant 5HT2C receptor expressed in CHOK1 cells assessed as calcium mobilization at 10 uM by FLIPR assay relative to serotonin; type: functional, cell-based; details: CHO-K1
In short: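 Fluorescent calcium mobilization read by FLIPR in recombinant CHO-K1 cells expressing human 5-HT2C receptor. Value is % activation at 10 μM, geometric mean of 2–4 experiments.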

[7] = Distribution coefficient, log D at pH 7.4; type: physicochemical; details: octanol/water
[8] = target: T3, 5-hydroxytryptamine receptor 2C; experiment: Displacement of [3H]mesulergine form human recombinant 5HT2C receptor expressed in mouse Swiss 3T3 cells by scintillation proximity assay; type: cell-based
In short: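 Inhibition of [3H]-mesulergine binding to human 5-HT2C receptor, read by scintillation proximity assay. Used membrane preparations from recombinant Swiss 3T3 cells.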

[9] = target: Voltage-gated inwardly rectifying potassium channel KCNH2 (Homo sapiens, UniProt Q12809); experiment: Binding affinity to human ERG
[10] = target: T2, 5-hydroxytryptamine receptor 2B; experiment: Agonist activity at human recombinant 5HT2B receptor at 10 uM by cell-based system; type: functional
In short: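 Agonist response measured in a recombinant cell-based system expressing human 5-HT2B. Values are % activation at 10 μM, geometric means of 2–4 experiments.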

T2 sequence (P41595 whole entry): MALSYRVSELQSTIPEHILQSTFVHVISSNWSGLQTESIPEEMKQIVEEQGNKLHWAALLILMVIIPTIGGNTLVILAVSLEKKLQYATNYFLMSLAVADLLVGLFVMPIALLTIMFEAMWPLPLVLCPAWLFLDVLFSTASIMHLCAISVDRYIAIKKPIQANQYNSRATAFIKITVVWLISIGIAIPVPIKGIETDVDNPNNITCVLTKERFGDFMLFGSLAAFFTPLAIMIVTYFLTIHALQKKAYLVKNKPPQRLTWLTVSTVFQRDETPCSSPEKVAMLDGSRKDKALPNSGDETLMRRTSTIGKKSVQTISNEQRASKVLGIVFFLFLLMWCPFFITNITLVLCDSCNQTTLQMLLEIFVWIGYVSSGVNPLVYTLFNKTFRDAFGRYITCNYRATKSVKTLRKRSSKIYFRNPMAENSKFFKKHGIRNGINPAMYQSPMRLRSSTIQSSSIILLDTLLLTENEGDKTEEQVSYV
Sequence of Voltage-gated inwardly rectifying potassium channel KCNH2 (Q12809 whole entry): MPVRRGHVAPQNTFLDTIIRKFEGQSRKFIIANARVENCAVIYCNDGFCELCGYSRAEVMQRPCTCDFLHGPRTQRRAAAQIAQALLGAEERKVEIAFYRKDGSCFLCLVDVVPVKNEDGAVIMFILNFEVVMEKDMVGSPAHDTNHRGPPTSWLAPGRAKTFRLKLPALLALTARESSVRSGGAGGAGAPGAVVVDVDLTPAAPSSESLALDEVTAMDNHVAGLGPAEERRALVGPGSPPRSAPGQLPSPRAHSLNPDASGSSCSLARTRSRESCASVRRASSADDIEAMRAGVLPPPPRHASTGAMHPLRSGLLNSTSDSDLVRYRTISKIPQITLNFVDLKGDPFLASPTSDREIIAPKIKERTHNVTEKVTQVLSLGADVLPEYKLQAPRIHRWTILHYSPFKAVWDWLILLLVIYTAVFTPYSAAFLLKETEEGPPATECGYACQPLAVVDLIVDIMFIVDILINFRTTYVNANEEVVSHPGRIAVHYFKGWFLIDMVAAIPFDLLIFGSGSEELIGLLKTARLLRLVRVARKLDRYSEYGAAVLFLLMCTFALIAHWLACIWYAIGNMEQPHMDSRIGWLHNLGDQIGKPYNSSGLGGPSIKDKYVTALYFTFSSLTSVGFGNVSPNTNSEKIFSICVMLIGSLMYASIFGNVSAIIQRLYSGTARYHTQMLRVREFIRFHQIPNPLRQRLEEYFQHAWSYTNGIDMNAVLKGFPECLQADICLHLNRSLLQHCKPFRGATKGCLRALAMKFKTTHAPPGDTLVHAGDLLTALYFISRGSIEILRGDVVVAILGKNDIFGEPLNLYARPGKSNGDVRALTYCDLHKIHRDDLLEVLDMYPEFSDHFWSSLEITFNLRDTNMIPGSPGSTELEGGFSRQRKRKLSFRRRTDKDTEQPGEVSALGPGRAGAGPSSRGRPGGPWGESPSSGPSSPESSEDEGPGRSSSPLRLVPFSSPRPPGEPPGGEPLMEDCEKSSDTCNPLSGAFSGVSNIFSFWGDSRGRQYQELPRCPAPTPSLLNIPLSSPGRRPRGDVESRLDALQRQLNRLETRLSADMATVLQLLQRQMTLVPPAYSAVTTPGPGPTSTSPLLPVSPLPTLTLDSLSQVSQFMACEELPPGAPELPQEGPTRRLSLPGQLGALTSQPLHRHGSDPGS

Structure (SMILES): O=S(=O)(c1ccc2c(c1)CCNCC2)N1CC(Oc2cccc(Cl)c2)C1
- Papp B→A [1]: 20 ×10⁻⁶ cm/s
- clearance (Liver microsomes): 9 µL/min/mg
- Emax [2]: 82%
- Papp A→B [3]: 12 ×10⁻⁶ cm/s
- EC50 [4]: > 9940 nM
- EC50 [5]: 12 nM

Structure (SMILES): CN(c1ccc2c(c1)CCNCC2)S(=O)(=O)c1ccccc1F
- Emax [6]: 10%

Structure (SMILES): O=S(=O)(c1ccccc1)c1ccc2c(c1)CCNCC2
- Papp B→A [1]: 25 ×10⁻⁶ cm/s
- clearance (Liver microsomes): < 8 µL/min/mg
- Emax [2]: 71%
- logD [7]: 0.5
- Ki [8]: 6 nM
- Papp A→B [3]: 21 ×10⁻⁶ cm/s
- EC50 [4]: 18 nM
- Emax [4]: 61%
- Ki [9]: > 7200 nM
- EC50 [5]: 9 nM

Structure (SMILES): CN(Cc1ccccc1)S(=O)(=O)c1ccc2c(c1)CCNCC2
- Papp B→A [1]: 33 ×10⁻⁶ cm/s
- Emax [2]: 40%
- logD [7]: 1
- Ki [8]: 10 nM
- Papp A→B [3]: 29 ×10⁻⁶ cm/s
- EC50 [4]: > 9940 nM
- EC50 [5]: 94 nM

Structure (SMILES): CN(c1ccccc1)S(=O)(=O)c1ccc2c(c1)CCNCC2
- Emax [6]: 23%
- Ki [8]: 1200 nM
- EC50 [4]: 478 nM
- Emax [4]: 46%

Structure (SMILES): O=S(=O)(NCC1CC1)c1ccc2c(c1)CCNCC2
- Emax [2]: 47%
- Ki [8]: 235 nM
- EC50 [4]: 103 nM
- Emax [4]: 47%
- EC50 [5]: 631 nM

Structure (SMILES): CCCNS(=O)(=O)c1ccc2c(c1)CCNCC2
- Emax [2]: 59%
- Ki [8]: 531 nM
- EC50 [4]: 197 nM
- Emax [4]: 30%
- EC50 [5]: 959 nM

Structure (SMILES): COc1c(S(=O)(=O)N2CCC(Oc3ccccc3Cl)CC2)ccc2c1CCNCC2
- Emax [6]: < 10%

Structure (SMILES): O=S(=O)(c1cccc(F)c1)c1ccc2c(c1)CCNCC2
- Emax [2]: 81%
- EC50 [4]: 33 nM
- Emax [4]: 67%
- EC50 [5]: 9 nM

Structure (SMILES): O=S(=O)(c1ccc2c(c1)CCNCC2)N1CC[C@H](Oc2ccccc2Cl)C1
- clearance (Liver microsomes): 34 µL/min/mg
- Emax [2]: 47%
- logD [7]: 1.3
- EC50 [4]: > 9940 nM
- EC50 [5]: 31 nM

Structure (SMILES): O=S(=O)(c1ccc2c(c1)CCNCC2)N1CCOCC1
- Emax [2]: 55%
- Ki [8]: 196 nM
- EC50 [5]: 186 nM

Structure (SMILES): O=S(=O)(c1ccc2c(c1)CCNCC2)N1CCCC1
- Emax [2]: 86%
- Ki [8]: 51 nM
- EC50 [4]: 357 nM
- Emax [4]: 68%
- EC50 [5]: 50 nM

Structure (SMILES): CN(C)S(=O)(=O)c1ccc2c(c1)CCNCC2
- Emax [2]: 74%
- Ki [8]: 87 nM
- EC50 [4]: 125 nM
- Emax [4]: 57%
- EC50 [5]: 47 nM

Structure (SMILES): O=S(=O)(Nc1ccccc1Cl)c1ccc2c(c1)CCNCC2
- Emax [2]: 38%
- Ki [8]: 156 nM
- EC50 [4]: 478 nM
- Emax [4]: 16%
- EC50 [5]: 857 nM

Structure (SMILES): COc1cc(S(=O)(=O)N(C)Cc2ccccc2)c(OC)c2c1CCNCC2
- Emax [2]: 50%
- EC50 [4]: > 9940 nM
- EC50 [5]: 170 nM

Structure (SMILES): O=S(=O)(Nc1ccc2c(c1)CCNCC2)c1ccccc1F
- Emax [6]: 18%

Structure (SMILES): CN(CC1COc2ccccc21)S(=O)(=O)c1ccc2c(c1)CCNCC2 (centres undefined)
- Papp B→A [1]: 34 ×10⁻⁶ cm/s
- Emax [2]: 74%
- Activity [10]: < 10%
- logD [7]: 1
- Ki [8]: 58 nM
- Papp A→B [3]: 18 ×10⁻⁶ cm/s
- EC50 [4]: > 9940 nM
- Ki [9]: 2990 nM
- EC50 [5]: 41 nM
